The values below come from ChEMBL document CHEMBL1275303, “Synthesis and antimicrobial activity of 2-substituted [4-(1,3,4-oxadiazol-2-yl methyl)] phthalazin-1(2H)-one derivatives” (2010).

Each structure is given as a SMILES string.

Experiment [1] has as its system Aspergillus flavus. Kind of experiment: Antimicrobial activity against Aspergillus flavus at 100 ug/mL after 72 hrs by well plate method. It is filed as functional. The settings on record: read-out: IZ.
Experiment [2] deals with Bacillus subtilis. Description: Antimicrobial activity against Bacillus subtilis at 100 ug/mL after 24 hrs by well plate method. It is filed as functional. Particulars: read-out: IZ. The essentials: (§1)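 Agar well diffusion in nutrient agar. About 1 cm³ of a 24 h broth culture was placed in sterile dishes, and molten agar at 45 °C was poured over it and set. 6 mm wells were bored and filled with compound in DMSO (100 or 50). Plates were incubated 24 h at 37 °C, and the inhibition zone was read in mm. Duplicate runs, with standard deviation; amoxicillin as reference.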

For experiment [3], the system named is Bacillus subtilis. Kind of experiment: Antimicrobial activity against Bacillus subtilis at 50 ug/mL after 24 hrs by well plate method. It is filed as functional. Particulars: read-out: IZ. The essentials: as §1
Experiment [4] deals with Escherichia coli. Kind of experiment: Antimicrobial activity against Escherichia coli at 50 ug/mL after 24 hrs by well plate method. It is filed as functional. The settings on record: read-out: IZ. Put shortly:
as §1

The test system of experiment [5] is Staphylococcus aureus. Kind of experiment: Antimicrobial activity against Staphylococcus aureus at 100 ug/mL after 24 hrs by well plate method. The settings on record: read-out: IZ. It is filed as functional. Put shortly:
as §1

In experiment [6] the test system is Nannizzia gypsea. Kind of experiment: Antimicrobial activity against Microsporum gypseum at 50 ug/mL after 72 hrs by well plate method. It is filed as functional. The settings on record: read-out: IZ. The essentials: (§2)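 Antifungal well-plate assay on Sabouraud dextrose agar using a 72 h old broth culture of the fungal strain. Wells were filled with compound dissolved in DMSO (100 or 50), and the zone of inhibition around each well was measured. […] served as reference.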

Experiment [7] deals with Staphylococcus aureus. Description: Antimicrobial activity against Staphylococcus aureus at 50 ug/mL after 24 hrs by well plate method. It is filed as functional. The settings on record: read-out: IZ. The essentials: as §1
The subject of experiment [8] is Salmonella typhi. Kind of experiment: Antimicrobial activity against Salmonella typhi at 100 ug/mL after 24 hrs by well plate method. It is filed as functional, Salmonella enterica subsp. enterica serovar Typhi. The settings on record: Salmonella enterica, read-out: IZ. The essentials:
(§3)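 Agar well diffusion in nutrient agar: about 1 cm³ of a 24 h broth culture placed in a sterile dish, molten agar at 45 °C poured over it and allowed to set. 6 mm holes cut with a sterile cork borer and filled with compound solution in DMSO. Incubated 24 h at 37 °C; inhibition zone diameter read in mm. Run in duplicate, standard deviation calculated.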

Experiment [9] concerns Salmonella typhi. Description: Antimicrobial activity against Salmonella typhi at 50 ug/mL after 24 hrs by well plate method. It is filed as functional, Salmonella enterica subsp. enterica serovar Typhi. Particulars: Salmonella enterica, read-out: IZ. Put shortly:
as §3

The test system of experiment [10] is Chrysosporium keratinophilum. Description: Antimicrobial activity against Chrysosporium keratinophilum at 50 ug/mL after 72 hrs by well plate method. It is filed as functional. The settings on record: read-out: IZ. Put shortly:
as §2

For experiment [11], the system named is Candida albicans. Kind of experiment: Antimicrobial activity against Candida albicans at 50 ug/mL after 72 hrs by well plate method. It is filed as functional. Particulars: read-out: IZ. Put shortly:
as §2

For experiment [12], the system named is Escherichia coli. Kind of experiment: Antimicrobial activity against Escherichia coli at 100 ug/mL after 24 hrs by well plate method. It is filed as functional. Particulars: read-out: IZ. Put shortly:
as §1

In experiment [13] the test system is Nannizzia gypsea. Kind of experiment: Antimicrobial activity against Microsporum gypseum at 100 ug/mL after 72 hrs by well plate method. It is filed as functional. The settings on record: read-out: IZ. The essentials:
as §2

For experiment [14], the system named is Candida albicans. Description: Antimicrobial activity against Candida albicans at 100 ug/mL after 72 hrs by well plate method. It is filed as functional. Particulars: read-out: IZ. Put shortly: as §2
In experiment [15] the test system is Chrysosporium keratinophilum. Description: Antimicrobial activity against Chrysosporium keratinophilum at 100 ug/mL after 72 hrs by well plate method. It is filed as functional. Particulars: read-out: IZ. The essentials:
as §2

Experiment [16] deals with Aspergillus flavus. Kind of experiment: Antimicrobial activity against Aspergillus flavus at 50 ug/mL after 72 hrs by well plate method. The settings on record: read-out: IZ. It is filed as functional.

Regarding `Cc1nnc(Cc2nn(Cc3ccc(Cl)nc3)c(=O)c3ccccc23)o1`, the zone of inhibition at 100 µg/mL is 5 mm in [1]; 0 mm in [2]; 1.5 mm in experiment [5]; 2.5 mm in experiment [8]; 3.5 mm in experiment [12]; 2 mm in experiment [13]. Besides, the zone of inhibition at 100 µg/mL is 3.5 mm in [14] and 0 mm in experiment [15]. Besides, the zone of inhibition at 50 µg/mL in [3] was found to be 0 mm; in [4] it was 1.5 mm; in experiment [6], 0 mm; in experiment [7], 0 mm; in [9] it was 1 mm; in experiment [10], 0 mm. For the same molecule, the zone of inhibition at 50 µg/mL in [11] and in [16] was 1 mm in each case.
Take `O=c1c2ccccc2c(Cc2nnc(C(F)(F)F)o2)nn1Cc1ccc(Cl)nc1`: the zone of inhibition at 100 µg/mL in [1] is 2.5 mm; in [2], 2 mm; in experiment [5] it was 6 mm; in experiment [8], 7 mm; in experiment [12] it was 8 mm; in experiment [13], 5 mm. In addition, the zone of inhibition at 100 µg/mL in [14] and in [15] was 4.5 mm throughout. Further, the zone of inhibition at 50 µg/mL in experiment [3] amounted to 0 mm; in experiment [4], 6 mm; in experiment [6], 3 mm; in experiment [7], 3.5 mm; in [9] it was 4 mm; in [10], 1 mm. The results for the zone of inhibition at 50 µg/mL in experiment [11] and in [16] were 1.5 mm and 0 mm, respectively.
Regarding `O=c1c2ccccc2c(Cc2nnc(C3CC3)o2)nn1Cc1ccc(Cl)nc1`, the zone of inhibition at 100 µg/mL in experiment [1] is 5 mm; in experiment [2] it was 6.5 mm; in [5] it was 4.5 mm; in experiment [8] it was 6 mm; in experiment [12] it was 11.5 mm; in [13], 7.5 mm. The zone of inhibition at 100 µg/mL is 8.5 mm in [14] and 2.5 mm in experiment [15]. The zone of inhibition at 50 µg/mL amounted to 4 mm in [3]; 7 mm in experiment [4]; 4.5 mm in experiment [6]; 1 mm in experiment [7]; 3 mm in experiment [9]; 0.5 mm in experiment [10]. The zone of inhibition at 50 µg/mL in experiment [11] worked out at 5.5 mm; in experiment [16] it was 2.5 mm.
As to `O=c1c2ccccc2c(Cc2nnc(-c3ccc(F)cc3)o2)nn1Cc1ccc(Cl)nc1`, the zone of inhibition at 100 µg/mL in [1] was found to be 4 mm; in [2], 5 mm; in [5], 6 mm; in [8], 7.5 mm; in experiment [12], 10 mm; in [13] it was 6.5 mm. In addition, the figures for the zone of inhibition at 100 µg/mL in experiment [14] and in [15] were 4.5 mm and 1.5 mm, respectively. The zone of inhibition at 50 µg/mL stood at 3 mm in experiment [3]; 8 mm in experiment [4]; 4 mm in experiment [6]; 4 mm in [7]; 3 mm in experiment [9]; 0 mm in experiment [10]. The results for the zone of inhibition at 50 µg/mL in [11] and in experiment [16] were 2.5 mm and 2 mm, respectively.
Take `O=c1c2ccccc2c(Cc2nnc(-c3ccc(Cl)cc3)o2)nn1Cc1ccc(Cl)nc1`: the zone of inhibition at 100 µg/mL in [1] is 5 mm; in experiment [2], 7 mm; in experiment [5] it was 4.5 mm; in experiment [8], 7.5 mm; in experiment [12], 8 mm; in experiment [13] it was 4 mm. The zone of inhibition at 100 µg/mL in [14] came to 5.5 mm; in [15] it was 3 mm. In addition, the zone of inhibition at 50 µg/mL in experiment [3] was found to be 3.5 mm; in [4], 5 mm; in [6] it was 1 mm; in experiment [7], 1 mm; in experiment [9], 4 mm; in experiment [10] it was 1 mm. Besides, the figures for the zone of inhibition at 50 µg/mL in experiment [11] and in [16] were 3 mm and 2.5 mm, respectively.
Take `Cc1ccccc1-c1nnc(Cc2nn(Cc3ccc(Cl)nc3)c(=O)c3ccccc23)o1`: the zone of inhibition at 100 µg/mL was 4 mm in experiment [1]; 2.5 mm in experiment [2]; 6.5 mm in [5]; 3 mm in [8]; 7 mm in experiment [12]; 3 mm in experiment [13]. Moreover, the zone of inhibition at 100 µg/mL in [14] came out at 3 mm; in experiment [15], 1.5 mm. In addition, the zone of inhibition at 50 µg/mL in experiment [3] worked out at 0 mm; in experiment [4], 4.5 mm; in experiment [6], 1 mm; in experiment [7], 4.5 mm; in experiment [9] it was 1 mm; in experiment [10], 0 mm. The results for the zone of inhibition at 50 µg/mL in experiment [11] and in experiment [16] were 0 mm and 1 mm, respectively.
For the molecule `O=c1c2ccccc2c(Cc2nnc(-c3ccsc3)o2)nn1Cc1ccc(Cl)nc1`, the zone of inhibition at 100 µg/mL in experiment [1] was found to be 7.5 mm; in [2] it was 6 mm; in experiment [5] it was 11.5 mm; in experiment [8], 15.5 mm; in experiment [12] it was 15.5 mm; in experiment [13], 11 mm. Also, the zone of inhibition at 100 µg/mL stood at 7.5 mm in experiment [14] and 10.5 mm in [15]. Moreover, the zone of inhibition at 50 µg/mL in experiment [3] came out at 4 mm; in [4], 10 mm; in experiment [6], 6.5 mm; in experiment [7], 7 mm; in experiment [9], 10 mm; in experiment [10], 6.5 mm. Further, the zone of inhibition at 50 µg/mL in [11] amounted to 5.5 mm; in experiment [16] it was 4 mm.
Turning to `O=c1c2ccccc2c(Cc2nnc(-c3ccc(Cl)nc3)o2)nn1Cc1ccc(Cl)nc1`, the zone of inhibition at 100 µg/mL is 6.5 mm in experiment [1]; 8 mm in [2]; 10.5 mm in experiment [5]; 6.5 mm in experiment [8]; 12.5 mm in [12]; 7 mm in experiment [13]. In addition, the zone of inhibition at 100 µg/mL in [14] came to 11.5 mm; in experiment [15] it was 6.5 mm. Besides, the zone of inhibition at 50 µg/mL in experiment [3] was 5.5 mm; in experiment [4], 7.5 mm; in experiment [6], 4 mm; in experiment [7], 7.5 mm; in experiment [9], 2.5 mm; in experiment [10] it was 4.5 mm. Also, the figures for the zone of inhibition at 50 µg/mL in experiment [11] and in [16] were 8.5 mm and 3.5 mm, respectively.
`Cc1nnc(Cc2nn(Cc3cnc(Cl)s3)c(=O)c3ccccc23)o1`: the zone of inhibition at 100 µg/mL worked out at 3 mm in [1]; 3 mm in experiment [2]; 1 mm in experiment [5]; 4.5 mm in experiment [8]; 5.5 mm in experiment [12]; 3.5 mm in experiment [13]. Also, the zone of inhibition at 100 µg/mL in experiment [14] and in experiment [15] was 2.5 mm throughout. In addition, the zone of inhibition at 50 µg/mL in [3] was 1 mm; in experiment [4] it was 2.5 mm; in [6] it was 0 mm; in experiment [7] it was 0 mm; in experiment [9], 2.5 mm; in experiment [10], 0 mm. Also, the zone of inhibition at 50 µg/mL in experiment [11] and in [16] was 1 mm each time.
Regarding `CC1(C)S[C@@H]2[C@H](NC(=O)[C@H](N)c3ccc(O)cc3)C(=O)N2[C@H]1C(=O)O` [AMOXICILLIN], the zone of inhibition at 100 µg/mL came to 14.5 mm in experiment [2], 16.5 mm in [5], 20.5 mm in experiment [8] and 18.5 mm in [12]. The zone of inhibition at 50 µg/mL came to 10.5 mm in experiment [3], 15 mm in experiment [4], 12.5 mm in experiment [7] and 12 mm in experiment [9].
`Cc1ncc([N+](=O)[O-])n1CCO` [METRONIDAZOLE]: the zone of inhibition at 100 µg/mL was determined as 17.5 mm in experiment [1], 17 mm in [13], 19.5 mm in experiment [14] and 14 mm in [15]. Also, the zone of inhibition at 50 µg/mL amounted to 14 mm in experiment [6], 11 mm in experiment [10], 15 mm in experiment [11] and 13.5 mm in experiment [16].
